# Data taken from PubChem BioAssay AID2655 (Broad Institute, 2010).
# Tested on: human platelets, SFLLRN-induced actin polymerization, FITC-phalloidin flow
# Test: inhibition of SFLLRN-induced platelet actin polymerization, late-stage follow-up, selectivity assay for platelet granule secretion inhibitor project, cell-based, FITC-phalloidin flow cytometry, human platelets (AID 2655)
# Conditions: at 10 µM; hits give high values
# In short: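 Test system: Gel-filtered platelets / Signal: FITC-phalloidin flow cytometry in fixed, permeabilized platelets / Reagent: 5 µM SFLLRN or none / Schedule: compound 20 min and SFLLRN 15 min, both 37 °C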
row,Compound,inhibition
1,O=C(Nc1cccc(NC(=O)c2ccccc2Cl)c1)c1ccco1,71.4%
2,CCCC(=O)Nc1cccc(NC(=O)c2ccccc2Br)c1,80.4%
